Activity calls are given as the source filed them. The rule behind the calls is not given here.
Legend:
[1] = Tmax in C57BL/6J mouse at 3 mg/kg, po measured up to 30 hrs by LC-MS/MS analysis; format: ADME, organism-based; conditions: in vivo
In short: (§1)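 Male C57BL/6J mice (n = 6) received single doses of 3 mg/kg po or 1 mg/kg iv. Plasma concentrations were measured by LC-MS. Values are mean ± SD. Oral bioavailability (%F) was calculated from the ratio to iv AUC.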

[2] = Cmax in C57BL/6J mouse at 3 mg/kg, po measured up to 30 hrs by LC-MS/MS analysis; format: ADME, organism-based; set-up: dose 3 mg/kg, route oral; conditions: in vivo; in short: as §1
[3] = Half life in C57BL/6J mouse at 3 mg/kg, po measured up to 30 hrs by LC-MS/MS analysis; format: ADME, organism-based; conditions: in vivo; in short: as §1
[4] = Clearance in C57BL/6J mouse at 1 mg/kg, iv measured up to 30 hrs by LC-MS/MS analysis; format: ADME, organism-based; conditions: in vivo; in short: as §1
[5] = AUC (0 to infinity) in C57BL/6J mouse 3 mg/kg, po measured up to 30 hrs by LC-MS/MS analysis; format: ADME, organism-based; set-up: dose 3 mg/kg, route oral, time infinity; conditions: in vivo
In short: (§2)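 Single-dose PK in male C57BL/6J mice (n = 6), dosed 1 mg/kg iv or 3 mg/kg orally. Plasma drug levels were measured by LC-MS, and PK parameters (Tmax, Cmax, t1/2, Cl, AUC, %F) were derived. Values are given as mean ± SD. Oral bioavailability was calculated against the iv AUC.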

[6] = AUC (0 to infinity) in C57BL/6J mouse 1 mg/kg, iv measured up to 30 hrs by LC-MS/MS analysis; format: ADME, organism-based; set-up: dose 1 mg/kg, time infinity, route intravenous; conditions: in vivo; in short: as §2
[7] = Oral bioavailability in C57BL/6J mouse at 3 mg/kg measured up to 30 hrs by LC-MS/MS analysis; format: ADME, organism-based; conditions: in vivo; in short: as §1
[8] = Toxicity in DBA1/J mouse assessed as reduction in body weight at 60 mg/kg, po […] measured thrice per week; format: organism-based; conditions: in vivo, 336 h
Mus musculus = test: Antiarthritic activity in complete Freund's adjuvant-induced DBA1/J mouse arthritis model assessed as inhibition in clinical arthritis score at 60 mg/kg, po administered for 14 days relative to control; format: functional, organism-based; conditions: in the assay text read “4 weeks” for “14 days”
In short: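 Male DBA1j mice had arthritis induced with a collagen mixture and were enrolled once clinical signs appeared. Animals were split into four groups of eight: vehicle, a positive control and two doses of test compound. Treatment ran four weeks. The read-out was percentage inhibition of clinical arthritis score versus the vehicle group.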

Tmax [1]: 0.21 h | Cmax [2]: 274 ng/mL | half-life [3]: 1.88 h | clearance [4]: 72.5 mL/min/kg | AUC [5]: 244 ng·h/mL | AUC [6]: 215 ng·h/mL | bioavailability [7]: 37.8%
SMILES: Cn1c(=O)n(-c2ccc(C(C)(C)C#N)cc2)c2c3cc(-c4cnc5ccccc5c4)ccc3ncc21 [DACTOLISIB]
Activity [8]: Toxic | inhibition (Mus musculus): Active

From ChEMBL document CHEMBL4390691, “Discovery of 1,3-dihydro-2H-imidazo[4,5-c]quinolin-2-ones based novel, potent and PI3Kδ selective inhibitors” (Bioorg Med Chem Lett, 2019)
